The source of these data is ChEMBL document CHEMBL1140764, “Chromen-based TNF-alpha converting enzyme (TACE) inhibitors: design, synthesis, and biological evaluation” (Bioorg Med Chem, 2008).

Some results are limits rather than exact numbers.

In assay [1] the target is Matrix metalloproteinase-9 (Homo sapiens, UniProt P14780). In words: Inhibition of human recombinant MMP9. In short, it runs like this: (§1)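 Recombinant human MMP-2 or MMP-9 catalytic domain with fluorogenic quenched peptide Mca-Pro-Leu-Gly-Leu-Dpa-Ala-Arg-NH2. Cleavage releases Mca. Fluorescence read at excitation 324, emission 420, and the rate of emission change is taken as enzyme activity. IC50 values are means of three experiments.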
Sequence of Matrix metalloproteinase-9 (P14780 whole entry, the tested form may be a part): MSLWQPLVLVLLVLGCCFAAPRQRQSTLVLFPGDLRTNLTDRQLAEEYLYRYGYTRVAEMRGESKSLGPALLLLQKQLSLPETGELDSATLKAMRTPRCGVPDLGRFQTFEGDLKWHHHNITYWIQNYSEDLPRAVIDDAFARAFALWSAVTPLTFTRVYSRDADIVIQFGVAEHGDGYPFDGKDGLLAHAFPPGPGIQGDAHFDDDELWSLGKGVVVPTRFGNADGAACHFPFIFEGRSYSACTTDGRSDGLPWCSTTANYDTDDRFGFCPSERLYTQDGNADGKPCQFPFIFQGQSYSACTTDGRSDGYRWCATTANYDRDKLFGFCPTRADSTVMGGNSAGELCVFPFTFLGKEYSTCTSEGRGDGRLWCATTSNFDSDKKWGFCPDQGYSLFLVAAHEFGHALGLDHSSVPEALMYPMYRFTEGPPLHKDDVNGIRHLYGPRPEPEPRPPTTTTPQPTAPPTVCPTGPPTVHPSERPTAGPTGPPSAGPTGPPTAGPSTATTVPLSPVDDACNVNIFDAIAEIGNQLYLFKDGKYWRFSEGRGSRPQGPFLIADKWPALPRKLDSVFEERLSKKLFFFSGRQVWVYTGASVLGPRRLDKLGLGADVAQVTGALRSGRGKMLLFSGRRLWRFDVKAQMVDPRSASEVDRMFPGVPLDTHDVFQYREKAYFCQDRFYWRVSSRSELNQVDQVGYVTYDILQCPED

Assay [2] concerns the target 72 kDa type IV collagenase (Homo sapiens, UniProt P08253). In words: Inhibition of human recombinant MMP2. Put shortly:
as §1

Assay [3] has as its system RAW264.7. In words: Inhibition of TNFalpha production in mouse RAW264.7 cells after 24 hrs by ELISA. Conditions: RAW264.7, 24 h; call rule not given here. The assay is classed as functional, cell-based. Put shortly: (§2)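 RAW264.7 cells cultured with inhibitors for 24 h. Secreted TNF-α in culture supernatant quantified by ELISA following the kit instructions. IC50 values are means of three experiments; line 3 is the single-concentration 10 μM result.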
On the technique in general: ELISA stands for enzyme-linked immunosorbent assay.

Assay [4] deals with RAW264.7. In words: Inhibition of NO production in mouse RAW264.7 cells at 10 uM after 24 hrs by ELISA. It counts as functional, cell-based. The conditions noted are these: in the assay text read “by Griess assay” for “by ELISA”. Put shortly:
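RAW264.7 cells cultured with inhibitors for 24 h. NO2- accumulation in medium taken as NO output: supernatant mixed 1:1 with Griess reagent (1% sulfanilamide, 0.1% naphthylethylenediamine dihydrochloride, 2% phosphoric acid), 10 min at room temperature, absorbance at 540 nm against a NaNO2 standard curve. Single concentration 10 μM. Means of three experiments.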

In assay [5] the target is Disintegrin and metalloproteinase domain-containing protein 17 (Homo sapiens, UniProt P78536). In words: Inhibition of human TACE.
Sequence of Disintegrin and metalloproteinase domain-containing protein 17 (P78536 whole entry, the tested form may be a part): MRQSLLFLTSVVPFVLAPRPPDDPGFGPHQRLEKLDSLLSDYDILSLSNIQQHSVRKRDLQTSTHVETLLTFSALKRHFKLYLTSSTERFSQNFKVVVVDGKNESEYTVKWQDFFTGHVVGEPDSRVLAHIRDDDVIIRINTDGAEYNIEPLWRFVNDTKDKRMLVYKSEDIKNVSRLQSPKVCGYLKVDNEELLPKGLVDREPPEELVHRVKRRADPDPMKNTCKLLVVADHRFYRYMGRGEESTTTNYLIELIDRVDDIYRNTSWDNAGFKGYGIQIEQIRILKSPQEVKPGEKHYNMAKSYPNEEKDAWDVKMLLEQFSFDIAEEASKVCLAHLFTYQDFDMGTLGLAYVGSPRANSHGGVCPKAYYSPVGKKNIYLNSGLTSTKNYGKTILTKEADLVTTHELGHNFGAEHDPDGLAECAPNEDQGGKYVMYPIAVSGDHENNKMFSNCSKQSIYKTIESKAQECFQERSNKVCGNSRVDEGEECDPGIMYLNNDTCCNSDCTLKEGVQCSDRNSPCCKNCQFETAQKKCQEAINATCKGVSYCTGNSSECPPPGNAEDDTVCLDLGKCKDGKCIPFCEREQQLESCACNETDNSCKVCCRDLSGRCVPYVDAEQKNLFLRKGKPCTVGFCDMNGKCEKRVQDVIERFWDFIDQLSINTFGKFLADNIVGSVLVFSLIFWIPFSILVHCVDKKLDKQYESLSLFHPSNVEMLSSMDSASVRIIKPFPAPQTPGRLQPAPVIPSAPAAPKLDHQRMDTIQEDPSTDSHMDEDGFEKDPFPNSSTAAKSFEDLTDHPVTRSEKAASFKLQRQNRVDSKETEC
In assay [6] the test system is RAW264.7. In words: Inhibition of TNFalpha production in mouse RAW264.7 cells at 10 uM after 24 hrs by ELISA. The assay is classed as functional, cell-based. Put shortly: as §2

Sequence of 72 kDa type IV collagenase (P08253 whole entry): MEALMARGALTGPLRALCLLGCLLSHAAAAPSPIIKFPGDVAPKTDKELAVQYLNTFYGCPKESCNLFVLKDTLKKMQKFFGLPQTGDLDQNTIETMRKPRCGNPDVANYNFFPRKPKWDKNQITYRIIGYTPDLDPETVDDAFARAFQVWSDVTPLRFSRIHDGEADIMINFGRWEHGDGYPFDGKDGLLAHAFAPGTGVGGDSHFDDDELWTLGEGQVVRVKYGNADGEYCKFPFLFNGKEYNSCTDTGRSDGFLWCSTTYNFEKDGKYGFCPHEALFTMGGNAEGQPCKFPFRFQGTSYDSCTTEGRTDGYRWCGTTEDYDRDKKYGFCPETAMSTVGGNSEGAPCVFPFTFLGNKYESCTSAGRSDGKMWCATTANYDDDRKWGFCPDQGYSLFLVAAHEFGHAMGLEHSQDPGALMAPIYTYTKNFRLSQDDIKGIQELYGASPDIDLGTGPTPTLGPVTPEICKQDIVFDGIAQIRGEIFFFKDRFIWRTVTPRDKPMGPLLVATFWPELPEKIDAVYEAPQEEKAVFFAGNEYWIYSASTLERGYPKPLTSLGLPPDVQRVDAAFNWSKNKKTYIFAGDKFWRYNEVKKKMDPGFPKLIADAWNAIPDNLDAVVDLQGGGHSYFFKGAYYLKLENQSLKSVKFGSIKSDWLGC

What is called IC50 is the concentration that gives 50% inhibition. Regarding `O=C(CCc1cc2ccccc2oc1=O)NO`, the IC50 in assay [1] is 1.41 µM; in assay [2], 0.2 µM; in assay [3], 5.64 µM; in assay [4], “Not Active”; in assay [5], 0.15 µM.

Turning to `COc1ccc2oc(=O)c(CC(C)C(=O)NO)cc2c1` (configuration not stated), the IC50 in assay [3] is 0.22 µM; in assay [4], “Not Active”; in assay [5] it was 0.036 µM.

For `C/C=C/C=C\C=C1\C=C(CCC(=O)NO)C(=O)OC1`, the IC50 was 0.023 µM in assay [1]; 0.006 µM in assay [2]; 8.8 µM in assay [3]; “Not Active” in assay [4]; 0.028 µM in assay [5].

`Cc1ccc2oc(=O)c(CCC(=O)NO)cc2c1`: the IC50 is 3.05 µM in assay [1]; 0.23 µM in assay [2]; 1.3 µM in assay [3]; “Not Active” in assay [4]; 0.06 µM in assay [5].

On to `O=C(CCc1cc2cc(Br)ccc2oc1=O)NO`, for which the IC50 is 24.5 µM in assay [1]; 0.86 µM in assay [2]; 13 µM in assay [3]; “Not Active” in assay [4]; 0.84 µM in assay [5].

As for `Cc1ccc2oc(=O)c(CC(C)C(=O)NO)cc2c1` (configuration not stated), the IC50 is over 10 µM in assay [1]; 1.04 µM in assay [2]; 0.32 µM in assay [3]; “Not Active” in assay [4]; 0.003 µM in assay [5].

`C=CCC(Cc1cc2cc(C)ccc2oc1=O)C(=O)NO` (configuration not stated): the results for the IC50 in assay [3], in assay [4] and in assay [5] were 0.52 µM, “Not Active” and 0.03 µM, respectively.

Regarding `O=C(CCc1cc2cc(Cl)ccc2oc1=O)NO`, the IC50 in assay [1] is 16.4 µM; in assay [2], 1.47 µM; in assay [3], 25.6 µM; in assay [4] it was “Not Active”; in assay [5], 0.55 µM.

Turning to `Cc1ccc2oc(=O)c(CC(Cc3ccccc3)C(=O)NO)cc2c1` (configuration not stated), the IC50 was 0.54 µM in assay [3], “Not Active” in assay [4] and 0.005 µM in assay [5].

For `COc1ccc2oc(=O)c(CCC(=O)NO)cc2c1`, the IC50 in assay [1] was 5.66 µM; in assay [2] it was 0.59 µM; in assay [3], 2.21 µM; in assay [4] it was “Not Active”; in assay [5] it was 0.11 µM.

Take `CC(C)(C)c1ccc2oc(=O)c(CCC(=O)NO)cc2c1`: the IC50 entry is “Not Active” in assay [6], “Not Active” in assay [4] and 12.4 µM in assay [5].
